Measurements from publication PMC11310375 (EJNMMI Radiopharmacy and Chemistry, 2024).
Square brackets hold non-standard residues; d marks the D form. Peptide text beside a SMILES is read from it. * marks the point of attachment. AspCH2OCO(5-Me-thien-2-yl) = Cc1ccc(C(=O)OCC(=O)[C@H](CC(=O)O)N*)s1; Phe(F5) = N[C@@H](Cc1c(F)c(F)c(F)c(F)c1F)C(=O)O; X5 = Cc1cccc(C)c1C(=O)OCC(=O)[C@@H](CC(=O)O)N*; X4 = Cc1ccc(C(=O)OCC(=O)[C@@H](CC(=O)O)N*)s1; X2 = O=C(CCOCCOCCOCCOCCn1cc(CCCF)nn1)*; d(β3hL) = CC(C)C[C@@H](N)CC(=O)O; 3Pal = N[C@@H](Cc1cccnc1)C(=O)O; d3Pal = N[C@H](Cc1cccnc1)C(=O)O; X3 = O=C(CCCc1cn(CCF)nn1)*; X1 = O=C(Cn1cc(CCCF)nn1)*; Ahx = NCCCCCC(=O)O

What was measured:
caspase-3 [1] = target: T1, caspase-3 (Homo sapiens, UniProt P42574); assay: Biochemical inhibition assay, kinact/Ki with AMAC substrate; details: for kinact/KI: read-out: kinact/Ki C3
T1 sequence (P42574 29-175 limits assumed): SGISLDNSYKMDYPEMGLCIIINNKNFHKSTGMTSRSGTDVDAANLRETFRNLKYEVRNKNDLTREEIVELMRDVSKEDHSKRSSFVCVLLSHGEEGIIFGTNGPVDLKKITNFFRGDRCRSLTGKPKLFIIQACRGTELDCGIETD
T1 sequence (P42574 176-277 limits assumed): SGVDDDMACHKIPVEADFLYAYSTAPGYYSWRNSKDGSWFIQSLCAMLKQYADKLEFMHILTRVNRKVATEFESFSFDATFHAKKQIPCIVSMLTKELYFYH
Summary of the method: (§1)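 Continuous fluorogenic inactivation assay with Ac-DEVD-AMAC at 100 μM final. Final enzyme concentrations were 1 nM caspase-3 and 5 nM caspase-7. Enzyme was added to substrate plus inhibitor, and fluorescence (ex 320/em 460) was read immediately. Progress curves were fit to F = -[v₀(1-exp(-kobst))/kobs-Fmax] to give kinact and Ki.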

caspase-6 = target: T2, caspase-6 (Homo sapiens, UniProt P55212); assay: Biochemical inhibition assay, kinact/Ki with AMAC substrate; details: read-out: kinact/Ki C6
T2 sequence (P55212 24-179 limits assumed): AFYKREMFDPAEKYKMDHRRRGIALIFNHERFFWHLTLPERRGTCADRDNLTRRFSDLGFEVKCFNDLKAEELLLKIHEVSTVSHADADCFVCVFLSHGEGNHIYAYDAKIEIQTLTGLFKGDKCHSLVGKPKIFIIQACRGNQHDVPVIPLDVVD
T2 sequence (P55212 194-293 limits assumed): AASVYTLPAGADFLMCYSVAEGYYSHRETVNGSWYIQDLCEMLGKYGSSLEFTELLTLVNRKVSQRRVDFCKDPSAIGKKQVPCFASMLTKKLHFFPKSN
Summary of the method: (§2)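 Caspase-8 (25 nM), caspase-9 (100 nM) and caspase-10 (20 nM) used Ac-IETD-AMAC; caspase-9 and caspase-10 buffers also had 0.7 M sodium citrate. Caspase-6 (25 nM) used Ac-VEID-AMAC. Fluorescence (ex 320/em 460) was read immediately, and progress curves were fit for kinact and Ki.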

caspase-7 = target: T3, caspase-7 (Homo sapiens, UniProt P55210); assay: Biochemical inhibition assay, kinact/Ki with AMAC substrate; details: read-out: kinact/Ki C7
T3 sequence (P55210 24-198 limits assumed): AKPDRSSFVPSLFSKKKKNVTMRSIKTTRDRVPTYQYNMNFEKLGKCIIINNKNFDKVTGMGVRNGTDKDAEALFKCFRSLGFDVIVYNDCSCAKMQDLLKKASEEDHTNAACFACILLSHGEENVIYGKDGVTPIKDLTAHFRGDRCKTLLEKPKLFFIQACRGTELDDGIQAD
T3 sequence (P55210 207-303 limits assumed): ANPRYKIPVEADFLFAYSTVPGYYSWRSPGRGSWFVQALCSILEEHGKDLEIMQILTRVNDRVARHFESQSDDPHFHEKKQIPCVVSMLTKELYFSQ
Summary of the method: as §1

caspase-8 = caspase-8 (Homo sapiens, UniProt Q14790); assay: Biochemical inhibition assay, kinact/Ki with AMAC substrate; details: read-out: kinact/Ki C8
Summary of the method: as §2

caspase-9 = target: T4, caspase-9 (Homo sapiens, UniProt P55211); assay: as above; details: read-out: kinact/Ki C9
T4 sequence (P55211 1-315 limits assumed): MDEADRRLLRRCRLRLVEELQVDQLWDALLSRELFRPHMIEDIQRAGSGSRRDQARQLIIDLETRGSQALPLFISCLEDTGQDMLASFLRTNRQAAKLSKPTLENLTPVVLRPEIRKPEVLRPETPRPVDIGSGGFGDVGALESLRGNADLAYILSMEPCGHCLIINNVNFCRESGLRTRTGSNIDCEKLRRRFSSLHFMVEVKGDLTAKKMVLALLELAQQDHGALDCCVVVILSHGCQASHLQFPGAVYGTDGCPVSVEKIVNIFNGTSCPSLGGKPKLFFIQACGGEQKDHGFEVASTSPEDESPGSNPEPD
T4 sequence (P55211 331-416 limits assumed): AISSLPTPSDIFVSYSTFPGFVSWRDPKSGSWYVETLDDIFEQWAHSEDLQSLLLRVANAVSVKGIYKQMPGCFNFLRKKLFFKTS
Summary of the method: as §2

caspase-10 = target: T5, caspase-10 (Homo sapiens, UniProt Q92851); assay: as above; details: read-out: kinact/Ki C10
T5 sequence (Q92851 220-415 limits assumed): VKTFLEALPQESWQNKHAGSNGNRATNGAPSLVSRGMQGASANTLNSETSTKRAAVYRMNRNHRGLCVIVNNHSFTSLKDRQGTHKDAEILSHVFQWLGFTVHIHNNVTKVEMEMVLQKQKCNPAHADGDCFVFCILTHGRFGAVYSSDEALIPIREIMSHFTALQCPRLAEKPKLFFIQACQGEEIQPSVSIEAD
T5 sequence (Q92851 416-521 limits assumed): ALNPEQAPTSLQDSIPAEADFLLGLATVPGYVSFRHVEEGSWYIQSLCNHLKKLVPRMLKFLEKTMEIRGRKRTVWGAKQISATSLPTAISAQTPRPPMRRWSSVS
Summary of the method: as §2

caspase-3 [2] = target: T1, caspase-3; details: cited from earlier work

caspase-8, sequence (Q14790 217-374 limits assumed): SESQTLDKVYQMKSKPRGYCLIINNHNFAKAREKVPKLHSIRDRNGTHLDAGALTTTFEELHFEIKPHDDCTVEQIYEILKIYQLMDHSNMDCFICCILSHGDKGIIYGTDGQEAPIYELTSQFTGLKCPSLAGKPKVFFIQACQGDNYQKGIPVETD
caspase-8, sequence (Q14790 385-479 limits assumed): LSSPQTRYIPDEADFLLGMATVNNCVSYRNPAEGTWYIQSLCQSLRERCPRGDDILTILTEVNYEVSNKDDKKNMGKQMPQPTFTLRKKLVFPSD

| kinact/KI (caspase-3 [1]) | kinact/KI (caspase-6) | kinact/KI (caspase-7) | kinact/KI (caspase-8) | kinact/KI (caspase-9) | kinact/KI (caspase-10) | inactivation rate on caspase-3 as compared to caspase-7 (caspase-3 [1]; ratio of kinact/Ki) | Compound | efficiency in inactivation of caspase-3, less than Ac-DEVD-KE (caspase-3 [2]; ref Solania et al. [2019]) | selectivity for caspase-3 against caspase-7 (caspase-3 [2]; ref Vickers et al. [2013]) | selectivity for caspase-3 against caspase-8 (caspase-3 [2]; ref Vickers et al. [2013]) |
| --- | --- | --- | --- | --- | --- | --- | --- | --- | --- | --- |
| 73500 M⁻¹ s⁻¹ | 200 M⁻¹ s⁻¹ | 200 M⁻¹ s⁻¹ |  |  |  |  | Cc1ccc(C(=O)OCC(=O)[C@@H](CC(=O)O)NC(=O)[C@@H](Cc2ccccc2)NC(=O)C[C@@H](CC(C)C)NC(=O)[C@@H](CC(=O)O)NC(=O)[C@@H](Cc2cccnc2)NC(=O)CCCCCNC(=O)CCCCCNC(=O)CCCc2cn(CCF)nn2)s1 [Inhibitor 1, (3R,6R,10R,13R,16R)-6-benzyl-13-(carboxymethyl)-35-(1-(2-fluoroethyl)-1H-1,2,3-triazol-4-yl)-10-isobutyl-3-(2-((5-methylthiophene-2-carbonyl)oxy)acetyl)-5,8,12,15,18,25,32-heptaoxo-16-(pyridin-3-ylmethyl)-4,7,11,14,17,24,31-heptaazapentatriacontanoic acid] ({X3-Ahx-Ahx}-[d3Pal][dD][d(β3hL)][dF]-X4) |  |  |  |
| 206000 M⁻¹ s⁻¹ | 5400 M⁻¹ s⁻¹ | 1000 M⁻¹ s⁻¹ |  |  |  |  | Cc1cccc(C)c1C(=O)OCC(=O)[C@@H](CC(=O)O)NC(=O)[C@@H](Cc1ccccc1)NC(=O)C[C@@H](CC(C)C)NC(=O)[C@@H](CC(=O)O)NC(=O)[C@@H](Cc1cccnc1)NC(=O)CCCCCNC(=O)CCCCCNC(=O)CCCc1cn(CCF)nn1 [Inhibitor 3, (3R,6R,10R,13R,16R)-6-benzyl-13-(carboxymethyl)-3-(2-((2,6-dimethylbenzoyl)oxy)acetyl)-35-(1-(2-fluoroethyl)-1H-1,2,3-triazol-4-yl)-10-isobutyl-5,8,12,15,18,25,32-heptaoxo-16-(pyridin-3-ylmethyl)-4,7,11,14,17,24,31-heptaazapentatriacontanoic acid] ({X3-Ahx-Ahx}-[d3Pal][dD][d(β3hL)][dF]-X5) |  |  |  |
| 863000 M⁻¹ s⁻¹ | 200 M⁻¹ s⁻¹ | 71400 M⁻¹ s⁻¹ | 7200 M⁻¹ s⁻¹ | 800 M⁻¹ s⁻¹ | 700 M⁻¹ s⁻¹ |  | Cc1ccc(C(=O)OCC(=O)[C@H](CC(=O)O)NC(=O)[C@H](Cc2ccccc2)NC(=O)[C@H](Cc2c(F)c(F)c(F)c(F)c2F)NC(=O)[C@H](CC(=O)O)NC(=O)[C@H](Cc2cccnc2)NC(=O)CNC(=O)[C@H](CCC(=O)O)NC(=O)CNC(=O)Cn2cc(CCCF)nn2)s1 [Inhibitor 4, (3S,6S,9S,12S,15S,21S)-6-benzyl-12-(carboxymethyl)-21-(2-(2-(4-(3-fluoropropyl)-1H-1,2,3-triazol-1-yl)acetamido)acetamido)-3-(2-((5-methylthiophene-2-carbonyl)oxy)acetyl)-5,8,11,14,17,20-hexaoxo-9-((perfluorophenyl)methyl)-15-(pyridin-3-ylmethyl)-4,7,10,13,16,19-hexaazatetracosanedioic acid] (X1-GEG[3Pal]D[Phe(F5)]F-{AspCH2OCO(5-Me-thien-2-yl)}) |  |  |  |
| 1.25e+06 M⁻¹ s⁻¹ | 300 M⁻¹ s⁻¹ | 106000 M⁻¹ s⁻¹ | 13500 M⁻¹ s⁻¹ | 1000 M⁻¹ s⁻¹ | 600 M⁻¹ s⁻¹ |  | Cc1ccc(C(=O)OCC(=O)[C@H](CC(=O)O)NC(=O)[C@H](Cc2ccccc2)NC(=O)[C@H](Cc2c(F)c(F)c(F)c(F)c2F)NC(=O)[C@H](CC(=O)O)NC(=O)[C@H](Cc2cccnc2)NC(=O)CCOCCOCCOCCOCCn2cc(CCCF)nn2)s1 [Inhibitor 5, (17S,20S,23S,26S,29S)-26-benzyl-20-(carboxymethyl)-1-(4-(3-fluoropropyl)-1H-1,2,3-triazol-1-yl)-29-(2-((5-methylthiophene-2-carbonyl)oxy)acetyl)-15,18,21,24,27-pentaoxo-23-((perfluorophenyl)methyl)-17-(pyridin-3-ylmethyl)-3,6,9,12-tetraoxa-16,19,22,25,28-pentaazahentriacontan-31-oic acid] (X2-[3Pal]D[Phe(F5)]F-{AspCH2OCO(5-Me-thien-2-yl)}) |  |  |  |
| 851000 M⁻¹ s⁻¹ | 200 M⁻¹ s⁻¹ | 108000 M⁻¹ s⁻¹ | 7700 M⁻¹ s⁻¹ | 900 M⁻¹ s⁻¹ | 900 M⁻¹ s⁻¹ |  | Cc1ccc(C(=O)OCC(=O)[C@H](CC(=O)O)NC(=O)[C@H](Cc2ccccc2)NC(=O)[C@H](Cc2c(F)c(F)c(F)c(F)c2F)NC(=O)[C@H](CC(=O)O)NC(=O)[C@H](Cc2cccnc2)NC(=O)CCCCCNC(=O)Cn2cc(CCCF)nn2)s1 [Inhibitor 6, (11S,14S,17S,20S,23S)-20-benzyl-14-(carboxymethyl)-1-(4-(3-fluoropropyl)-1H-1,2,3-triazol-1-yl)-23-(2-((5-methylthiophene-2-carbonyl)oxy)acetyl)-2,9,12,15,18,21-hexaoxo-17-((perfluorophenyl)methyl)-11-(pyridin-3-ylmethyl)-3,10,13,16,19,22-hexaazapentacosan-25-oic acid] ({X1-Ahx}-[3Pal]D[Phe(F5)]F-{AspCH2OCO(5-Me-thien-2-yl)}) |  |  |  |
| 1.62e+06 M⁻¹ s⁻¹ | 300 M⁻¹ s⁻¹ | 117000 M⁻¹ s⁻¹ | 15200 M⁻¹ s⁻¹ | 700 M⁻¹ s⁻¹ | 1000 M⁻¹ s⁻¹ | 14 times | Cc1ccc(C(=O)OCC(=O)[C@H](CC(=O)O)NC(=O)[C@H](Cc2ccccc2)NC(=O)[C@H](Cc2c(F)c(F)c(F)c(F)c2F)NC(=O)[C@H](CC(=O)O)NC(=O)[C@H](Cc2cccnc2)NC(=O)CNC(=O)CNC(=O)CNC(=O)Cn2cc(CCCF)nn2)s1 [Inhibitor 7, (13S,16S,19S,22S,25S)-22-benzyl-16-(carboxymethyl)-1-(4-(3-fluoropropyl)-1H-1,2,3-triazol-1-yl)-25-(2-((5-methylthiophene-2-carbonyl)oxy)acetyl)-2,5,8,11,14,17,20,23-octaoxo-19-((perfluorophenyl)methyl)-13-(pyridin-3-ylmethyl)-3,6,9,12,15,18,21,24-octaazaheptacosan-27-oic acid] (X1-GGG[3Pal]D[Phe(F5)]F-{AspCH2OCO(5-Me-thien-2-yl)}) |  |  |  |
| 549000 M⁻¹ s⁻¹ |  | 61000 M⁻¹ s⁻¹ | 5600 M⁻¹ s⁻¹ | 400 M⁻¹ s⁻¹ | 700 M⁻¹ s⁻¹ |  | Cc1ccc(C(=O)OCC(=O)[C@H](CC(=O)O)NC(=O)[C@H](Cc2ccccc2)NC(=O)[C@H](Cc2c(F)c(F)c(F)c(F)c2F)NC(=O)[C@H](CC(=O)O)NC(=O)[C@H](Cc2cccnc2)NC(=O)Cn2cc(CCCF)nn2)s1 [Inhibitor 8, (4S,7S,10S,13S,16S)-13-benzyl-7-(carboxymethyl)-1-(4-(3-fluoropropyl)-1H-1,2,3-triazol-1-yl)-16-(2-((5-methylthiophene-2-carbonyl)oxy)acetyl)-2,5,8,11,14-pentaoxo-10-((perfluorophenyl)methyl)-4-(pyridin-3-ylmethyl)-3,6,9,12,15-pentaazaoctadecan-18-oic acid] (X1-[3Pal]D[Phe(F5)]F-{AspCH2OCO(5-Me-thien-2-yl)}) |  |  |  |
|  |  |  |  |  |  |  | Ac-3Pal-Asp-βhLeu-Phe-Asp-KE [Ac-DW3-KE] | 500 times | 120 fold | 58 fold |
